Among the data in ChEMBL document CHEMBL1153851, “(+/-)-3,4-Dihydroxy-8,9-methylenedioxypterocarpan and derivatives: cytotoxic effect on human leukemia cell lines” (Eur J Med Chem, 2009) are IC50 values, retold here.

Series [1] relates to HL-60. Description: Cytotoxicity against human HL60 cells assessed as cell viability after 72 hrs by MTT assay. Format: functional, cell-based. The following applies: HL-60, 72 h. In outline: (§1)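 Cells were kept in RPMI 1640 with 5 × 10^-5 M β-mercaptoethanol, 25 mM Hepes (pH 7.4) and 10% heat-inactivated FCS. Daudi received 20% FCS, and Lucena I received 60 nM vincristine to maintain resistance. Cells were seeded at 2 × 10⁴ cells/mL with compound (0.1–50) for 72 h at 37 °C, 5% CO₂. MTT (5 mg/mL stock) was added for 3 h, formazan was dissolved in DMSO, and A490 was read. Triplicate points; mean of ≥3 experiments.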

Series [2] is described as follows: Cytotoxicity against human K562-Lucena 1 cells assessed as cell viability after 72 hrs by MTT assay. Format: functional, cell-based. The following applies: K562-Lucena 1, 72 h. In outline: as §1
For orientation: Formazan colour is commonly taken as a measure of viable cells.

Series [3] deals with K562. Description: Cytotoxicity against human K562 cells assessed as cell viability after 72 hrs by MTT assay. Format: functional, cell-based. The conditions noted are these: K562, 72 h. In outline:
as §1

In series [4] the test system is Jurkat. Description: Cytotoxicity against human Jurkat cells assessed as cell viability after 72 hrs by MTT assay. Format: functional, cell-based. In outline: as §1
Series [5] relates to Daudi. Description: Cytotoxicity against human Daudi cells assessed as cell viability after 72 hrs by MTT assay. Format: functional, cell-based. The essentials:
as §1

The nature of series [6]: Toxicity against PHA-activated human peripheral lymphocytes assessed as cell viability after 72 hrs by MTT assay. Format: cell-based, Lymphocyte. The essentials:
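PBMC from healthy-volunteer heparinized blood were isolated by Ficoll-Hypaque gradient and resuspended at 10⁶ cells/mL in supplemented RPMI 1640. They were stimulated with PHA and exposed to compound at 2.5–10 µM for 72 h. Controls received diluent without PHA. Viability was read by MTT. Triplicate points; mean ± SD of ≥3 experiments.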

As to `Oc1ccc2c(c1)OC[C@@H]1c3cc4c(cc3O[C@H]21)OCO4` [(+)-MAACKIAIN], the IC50 in series [1], in series [2] and in series [3] was above 50 µM throughout.
As to `Oc1ccc2c(c1O)OC[C@@H]1c3cc4c(cc3O[C@H]21)OCO4`, the IC50 (commonly the concentration needed to halve the response being measured) in series [1] came out at 2.1 µM; in series [2], 3.7 µM; in series [4], 7.6 µM; in series [5], 2.8 µM; in series [3], 3 µM.
Turning to `COc1cc2c(cc1O)[C@H]1COc3c(ccc(O)c3O)[C@H]1O2` (racemic), the IC50 in series [1] was 6.4 µM; in series [2], above 20 µM; in series [3] it was above 10 µM.
For the compound `Oc1cc2c(cc1O)[C@@H]1Oc3cc4c(cc3[C@@H]1CO2)OCO4`, the IC50 in series [1] is above 20 µM; in series [2], above 50 µM; in series [3] it was above 20 µM.
Regarding `O=C1C=CC2=C(OC[C@@H]3c4cc5c(cc4O[C@H]23)OCO5)C1=O` (racemic), the IC50 in series [5] came out at 0.9 µM. Also, the IC50 at 72 h in series [6] amounted to 2.4 µM.
